Sampled rows, rich in hits. Any-hit rate of the full collection: about 2.3%.
TRPC4 act: activators of mouse TRPC4 channel, primary screen, Fluo4 calcium, HEK293 TRPC4beta/mu-opioid cells; Fluo4 calcium fluorescence; hits give high values; B-score at 10 µM; 0.49% of 310,000 active;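 active means B-score above 5 SD of library B-scores, and initial fluorescence ratio not above library mean plus 5 SD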;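 further: positive B-score marks a calcium rise read as TRPC4 activation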
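Assay system: HEK293 stable line with TRPC4beta plus mu-opioid receptor. Times: dye 45 min RT, read 110 s. Measured by: kinetic Fluo4 calcium fluorescence. Measure: B score of integrated ratio. Controls: assay buffer as low control, maximal DAMGO as high control.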
TRPC6 act: mouse TRPC6 channel activators, primary screen, cell-based, HEK293, membrane potential dye; B-score at 10 µM; AID 2550, 2010; 0.13% of 310,000 active; HEK293-TRPC6 membrane potential dye fluorescence; hits give high values; Short transient receptor potential channel 6 (Mus musculus), Q61143;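 active means B-score of the integrated fluorescence ratio above library mean plus 3 SD, and starting fluorescence ratio within library mean plus 5 SD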;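 further: higher score means more depolarization so channel activation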
TRPC4 inh: inhibitors of mouse TRPC4 channel, primary screen, Fluo4 calcium, HEK293 TRPC4beta/mu-opioid cells | 0.39% of 300,000 active | DAMGO-evoked Fluo4 calcium flux; hits give low values | Short transient receptor potential channel 4 (Mus musculus), Q9QUQ5 | B-score at 10 µM | AID 2247, 2010;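 active means B-score over 3 SD under the library average, no early fluorescence shift, positive overall ratio signal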
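Assay system: HEK293 cells with stable TRPC4beta plus mu-opioid receptor expression. Dosing: single dose. Measured by: Fluo4 Ca2+ flux fluorescence. Also added: DAMGO in two steps, submaximal then maximal. Read-out: B score from integrated Fluo4 fluorescence ratio.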
TRPC6 inh: mouse TRPC6 channel inhibitors, primary screen, cell-based, HEK293, membrane potential dye. B-score at 10 µM. Short transient receptor potential channel 6 (Mus musculus), Q61143. 1.1% of 310,000 active. ACh-evoked depolarization; hits give low values. AID 2553, 2010;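 active means B-score under library mean minus 3 SD, initial fluorescence not abnormally high, positive integrated signal ratio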;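 further: B-score derived from integrated fluorescence ratio over the kinetic read; more negative B-score means stronger inhibition of depolarization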
TRPC4 PAM: positive allosteric modulators of TRPC4, primary screen, cell-based, mouse TRPC4beta, HEK293 mu-opioid, Fluo-4 calcium; DAMGO EC20, Fluo-4 Ca2+ flux; hits give high values; AID 2227, 2009; 0.42% of 310,000 active; B-score at 10 µM;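 active means B-score of calcium response area above 5 SD of library B-scores, with initial fluorescence ratio within 5 SD of library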;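 further: B-score of integrated fluorescence ratio over time as area under calcium response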
TRPC4 spec 2: second selectivity test of TRPC6 inhibitors: effect on mouse TRPC4. AID 2776. 42% of 920 active. inhibition, % at 10 µM. HEK293 TRPC4/MOR, membrane potential dye fluorescence; channel activated by saturating DAMGO dose. shares compounds with TRPC6 inh;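 active means compounds whose fluorescence signal differed from control wells by over 3 SD, either direction, in both duplicate plates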
TRPC4 spec: mouse TRPC4 modulation by TRPC6 hits, confirmation, selectivity assay for TRPC6 inhibitor project, cell-based, HEK293 TRPC4/mu-opioid, membrane potential dye. shares compounds with TRPC6 inh. 61% of 920 active. membrane potential fluorescence. activity change, negative = inhibition, % at 10 µM;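 active means rise or fall in signal beyond 3 SD of buffer-only wells in both replicate plates, either sign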;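 further: integrated kinetic ratio of fluorescence range over baseline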
HEK293 MPD ctr 2-1: nonspecific membrane potential effects, parental HEK293, confirmation, counter-screen for TRPC6 inhibitor project, cell-based, second counter screen. signal change vs control, % at 10 µM. parental HEK293 membrane potential dye fluorescence; maximal acetylcholine challenge after compound addition. 31% of 920 active. AID 2779, 2010. shares compounds with TRPC6 inh;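 active means membrane potential signal moving either way by over 3 SD of the maximum-effect control, in both duplicate plates, meaning non-specific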
HEK293 MPD ctr-1: membrane potential modulation in parental HEK293, confirmation, counter-screen for TRPC6 inhibitor project, cell-based; shares compounds with TRPC6 inh; 60% of 920 active; parental HEK293 membrane potential dye fluorescence; membrane potential signal change, % at 10 µM; AID 2780, 2010;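 active means membrane potential signal shifting up or down by more than 3 SD of buffer-only wells, on both duplicate plates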
HEK293 MPD ctr-2: parental HEK293 membrane potential modulation, confirmation, counter-screen for TRPC6 modulator project, cell-based; membrane potential signal change, % at 10 µM; membrane potential dye fluorescence; 51% of 2,400 active; shares compounds with TRPC6 inh;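 active means membrane potential signal moves up or down beyond 5 SD from buffer-only wells, on both duplicate plates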
HEK293 MPD ctr 2-2: parental HEK293 nonspecific activity of TRPC6 modulators, second screen; shares compounds with TRPC6 inh; membrane potential dye fluorescence; after compound, maximal acetylcholine stimulation; inhibition, % at 10 µM; 14% of 2,400 active; AID 488926;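 active means membrane potential signal drops by more than 5 SD from the mean control signal, in both duplicate plates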;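 further: plate controls were acetylcholine ECmax control wells for no effect and buffer only wells for full effect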
TRPC4/MOR mod: TRPC4 modulation by TRPC6 hit compounds, confirmation, selectivity assay for TRPC6 modulator project, cell-based, HEK293 TRPC4/mu-opioid, membrane potential dye, mouse. shares compounds with TRPC6 inh. membrane potential fluorescence. percent change from control (negative = decrease, positive = increase), % at 10 µM. 69% of 2,400 active;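 active means membrane potential signal moved up or down beyond 5 SD of buffer control wells, in both duplicate plates, actives on both sides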;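 further: plate controls were assay buffer wells for no effect and DAMGO maximal-effect wells for full effect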
TRPC4/MOR inh 2: mouse TRPC4 off-target activity of TRPC6 modulators, second screen; shares compounds with TRPC6 inh; HEK293 TRPC4/mu-opioid, membrane potential dye fluorescence; stimulated with maximal-effect DAMGO; inhibition, % at 10 µM; 55% of 2,400 active; AID 488928;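 active means drop in membrane potential signal beyond 5 SD of the control wells in both duplicate plates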;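 further: TRPC4 counter screen for TRPC6 hits run under conditions tuned for TRPC6 not TRPC4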
TRPC6 block conf: mouse TRPC6 channel inhibitors, confirmation, HEK293 cells, membrane potential dye, duplicate. 43% of 3,300 active. ACh-evoked depolarization. inhibition, % at 10 µM. shares compounds with TRPC6 inh;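 active means fluorescence ratio falls more than 5 SD below the full-stimulation control mean, in both duplicate runs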;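 further: integrated fluorescence ratio of peak minus minimum over baseline after agonist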
TRPC6 act conf: mouse TRPC6 channel activators, confirmation, HEK293 cells, membrane potential dye, duplicate; 11% of 2,800 active; HEK293-TRPC6 membrane potential dye fluorescence, FDSS; activation, % at 10 µM; shares compounds with TRPC6 inh; AID 488961, 2010;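 active means ratio signal rise beyond 5 SD above unstimulated control wells' mean, seen in both duplicate runs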;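 further: plate controls were buffer EC0 wells for no effect and acetylcholine ECmax response for full effect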
Active calls of the source: *; i = inactive; / = not tested or not shown.

SMILES | TRPC4 act | TRPC6 act | TRPC4 inh | TRPC6 inh | TRPC4 PAM | TRPC4 spec 2 | TRPC4 spec | HEK293 MPD ctr 2-1 | HEK293 MPD ctr-1 | HEK293 MPD ctr-2 | HEK293 MPD ctr 2-2 | TRPC4/MOR mod | TRPC4/MOR inh 2 | TRPC6 block conf | TRPC6 act conf
COc1ccccc1N(CC(=O)NC1CCCCC1)S(=O)(=O)c1ccccc1 | i | i | i | -5.1* | i | / | / | / | / | 474.5%* | i | 208.5%* | 37.5%* | i | /
CCc1ccc(-n2c(SCC(=O)Nc3cccc(S(=O)(=O)NC4=NCCCCC4)c3)nc3ccccc3c2=O)cc1 | i | i | i | i | i | / | / | / | / | / | / | / | / | / | /
CC(=O)Nc1ccc2c(c1)ncn2-c1ccc(C)cc1 | i | i | i | -5.52* | i | / | / | / | / | i | i | i | i | i | i
COc1cccc(N2CCN(C(=O)CSc3ccc(F)cc3)CC2)c1 | i | i | i | i | i | / | / | / | / | / | / | / | / | / | /
C/C(=N/OC(=O)c1c(-c2ccccc2Cl)noc1C)c1cnccn1 | i | i | i | -6.05* | i | / | / | / | / | 107.5%* | i | 21.0%* | i | 52.5%* | /
CCN1CCN(c2c(C=O)c(Cl)nc3ccc(OC)cc23)CC1 | 78* | i | i | -7.55* | i | / | / | / | / | -276.0%* | 72.0%* | i | 54.0%* | 57.5%* | i
CCOC(=O)c1c(C)n(C)c2ccc(O)c(CN3CCC(C)CC3)c12 | i | i | i | -9.36* | i | / | / | / | / | -140.5%* | i | -18.0%* | 73.0%* | 64.5%* | i

Source: PubChem BioAssay (Johns Hopkins Ion Channel Center)
